Laboratory results from ChEMBL document CHEMBL1142242, “Indanylacetic acid derivatives carrying 4-thiazolyl-phenoxy tail groups, a new class of potent PPAR alpha/gamma/delta pan agonists: synthesis, structure-activity relationship, and in vivo efficacy” (J Med Chem, 2007).

Tests used:
[1] = molecular target: T1, Peroxisome proliferator-activated receptor delta (Homo sapiens, UniProt Q03181); experiment: Agonist activity at human PPAR delta by FRET assay; format: functional
T1 sequence (Q03181 whole entry): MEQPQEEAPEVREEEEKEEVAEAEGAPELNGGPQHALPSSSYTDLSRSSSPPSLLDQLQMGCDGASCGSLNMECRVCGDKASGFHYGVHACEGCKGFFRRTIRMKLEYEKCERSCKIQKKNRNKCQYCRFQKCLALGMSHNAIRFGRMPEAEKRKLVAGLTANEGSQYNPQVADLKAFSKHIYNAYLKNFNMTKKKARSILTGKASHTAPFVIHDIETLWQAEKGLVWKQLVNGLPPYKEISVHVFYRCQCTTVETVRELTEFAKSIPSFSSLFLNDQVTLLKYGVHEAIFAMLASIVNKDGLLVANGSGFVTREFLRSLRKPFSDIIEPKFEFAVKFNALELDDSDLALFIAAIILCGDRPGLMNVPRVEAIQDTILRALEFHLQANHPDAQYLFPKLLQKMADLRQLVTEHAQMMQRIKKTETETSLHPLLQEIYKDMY

[2] = molecular target: T2, Peroxisome proliferator-activated receptor alpha (Homo sapiens, UniProt Q07869); experiment: Agonist activity at human PPAR alpha by FRET assay; format: functional
T2 sequence (Q07869 whole entry): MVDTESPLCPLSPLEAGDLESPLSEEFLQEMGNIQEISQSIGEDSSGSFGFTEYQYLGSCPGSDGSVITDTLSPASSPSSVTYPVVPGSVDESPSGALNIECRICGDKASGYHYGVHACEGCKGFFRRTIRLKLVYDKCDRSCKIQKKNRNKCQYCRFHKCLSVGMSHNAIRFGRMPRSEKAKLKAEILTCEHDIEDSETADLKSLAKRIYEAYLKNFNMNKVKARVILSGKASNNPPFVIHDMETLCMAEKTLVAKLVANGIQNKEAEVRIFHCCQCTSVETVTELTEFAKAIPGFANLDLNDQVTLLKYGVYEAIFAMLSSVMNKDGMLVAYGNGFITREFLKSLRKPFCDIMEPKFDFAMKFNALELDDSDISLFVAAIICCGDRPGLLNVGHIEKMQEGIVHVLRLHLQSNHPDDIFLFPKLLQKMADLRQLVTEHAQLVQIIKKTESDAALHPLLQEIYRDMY
Outline: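 Human PPARα ligand binding domain (GST-tagged) association with biotin-labeled co-activator CBP; Eu-labeled anti-GST antibody and streptavidin-APC; incubated 2 h at rt in buffer with or without compound; fluorescence read at 615 or 655 nm emission, 340 nm excitation.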

[3] = molecular target: T3, Peroxisome proliferator-activated receptor gamma (Mus musculus, UniProt P37238); experiment: Agonist activity at PPAR gamma in mouse 3T3L1 cells assessed as increase in insulin receptor by IRBA; format: functional, cell-based, 3T3-L1
T3 sequence (P37238 whole entry): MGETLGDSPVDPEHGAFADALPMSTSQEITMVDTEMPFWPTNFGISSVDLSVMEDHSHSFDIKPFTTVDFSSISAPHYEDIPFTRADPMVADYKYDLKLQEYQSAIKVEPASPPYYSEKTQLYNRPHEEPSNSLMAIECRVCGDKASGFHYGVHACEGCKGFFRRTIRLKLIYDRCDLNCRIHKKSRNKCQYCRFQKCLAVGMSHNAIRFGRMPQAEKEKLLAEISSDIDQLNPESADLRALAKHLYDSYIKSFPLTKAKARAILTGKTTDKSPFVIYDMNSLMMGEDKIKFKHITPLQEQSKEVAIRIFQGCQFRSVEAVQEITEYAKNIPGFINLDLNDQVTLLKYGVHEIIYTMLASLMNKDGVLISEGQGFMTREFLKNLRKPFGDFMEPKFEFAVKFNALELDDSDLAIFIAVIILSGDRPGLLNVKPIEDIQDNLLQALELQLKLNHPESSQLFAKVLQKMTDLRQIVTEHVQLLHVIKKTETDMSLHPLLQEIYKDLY

SMILES | EC50 [1] [nM] | EC50 [2] [nM] | EC50 [3] [nM]
O=C(O)C[C@@H]1CCc2cc(OCCCOc3ccc(-n4cnnc4)cc3Cl)ccc21 | 2230 | 6850 | 8700
Cc1nc(-c2ccc(OCCCOc3ccc4c(c3)CC[C@H]4CC(=O)O)cc2)sc1C(=O)O | 218 | 10000 | 312
COc1csc(-c2ccc(OCCCOc3ccc4c(c3)CC[C@H]4CC(=O)O)c(OC)c2)n1 | 3 | 755 | 69
O=C(O)C[C@@H]1CCc2cc(OCCCOc3ccc(-c4nc5c(s4)CCC5)cc3)ccc21 | 1.3 | 112 | 1200
O=C(O)C[C@@H]1CCc2cc(OCCCOc3ccc(-c4cncnc4)cc3)ccc21 | 11 | 7280 | 970
CCCc1c(OCCCOc2ccc3c(c2)CC[C@H]3CC(=O)O)ccc2[nH]ccc12 | 6.2 | > 10000 | 460
COc1ccc(OCCCOc2ccc3c(c2)CC[C@H]3CC(=O)O)cc1 | 6.7 | > 10000 | 3000
CCCc1cc(-c2nc(C(C)(C)C)cs2)ccc1OCCCOc1ccc2c(c1)CC[C@H]2CC(=O)O | 11 | 87 | 18
CCOc1csc(-c2ccc(OCCCOc3ccc4c(c3)CC[C@H]4CC(=O)O)cc2)n1 | 1.2 | 100 | 753
Cc1noc2cc(OCCCOc3ccc4c(c3)CC[C@H]4CC(=O)O)ccc12 | 16 | > 10000 | 3660
CCCc1cc(-c2nc(C(F)(F)F)cs2)ccc1OCCCOc1ccc2c(c1)CC[C@H]2CC(=O)O | 3.3 | 197 | 55
CCCc1cc(-c2nc(CO)c(C(=O)O)s2)ccc1OCCCOc1ccc2c(c1)CC[C@H]2CC(=O)O | 12 | 6490 | 891
O=C(O)C[C@@H]1CCc2cc(OCCCOc3ccc4c(c3)ONC4(O)C(F)(F)F)ccc21 (some centres not stated) | 67 | > 10000 | 5000
O=C(O)C[C@@H]1CCc2cc(OCCCOc3ccc(-c4ccoc4)cc3)ccc21 | 3.8 | 3270 | 4100
CCOc1csc(-c2ccc(OCCCOc3ccc4c(c3)CC[C@H]4CC(=O)O)c(OC)c2)n1 | 3.4 | 1350 | 920
CC(=O)Nc1cc(-n2ccnn2)ccc1OCCCOc1ccc2c(c1)CC[C@H]2CC(=O)O | – | 9200 | 5600
Cc1coc2cc(OCCCOc3ccc4c(c3)CC[C@H]4CC(=O)O)ccc12 | 8 | > 10000 | 1950
Cc1noc2c(C)c(OCCCOc3ccc4c(c3)CC[C@H]4CC(=O)O)ccc12 | 8.1 | > 10000 | 290
COc1cc(-c2nc(C)c(C(=O)O)s2)ccc1OCCCOc1ccc2c(c1)CC[C@H]2CC(=O)O | 28 | 10000 | 1000
CCCc1cc(-c2nc3c(s2)CCC3)ccc1OCCCOc1ccc2c(c1)CC[C@H]2CC(=O)O | 3.5 | 328 | 94
COc1cccc(OCCCOc2ccc3c(c2)CC[C@H]3CC(=O)O)c1 | 117 | > 10000 | –
Cc1cccc(OCCCOc2ccc3c(c2)CC[C@H]3CC(=O)O)c1 | 56 | > 10000 | 8000
Cc1cccc(-c2ccc(OCCCOc3ccc4c(c3)CC[C@H]4CC(=O)O)cc2)n1 | 2.2 | 5260 | 550
O=C(O)C[C@@H]1CCc2cc(OCCCOc3ccc(-c4ccccc4)cc3)ccc21 | 43 | > 10000 | –
CCCc1cc(Oc2ccccc2)ccc1OCCCOc1ccc2c(c1)CC[C@H]2CC(=O)O | 1.9 | > 10000 | –
O=C(O)C[C@@H]1CCc2cc(OCCCOc3ccc(-n4cncn4)cc3)ccc21 | – | > 10000 | –
COc1cc(-c2nccs2)ccc1OCCCOc1ccc2c(c1)CC[C@H]2CC(=O)O | – | 255 | 374
COc1cc(-c2nc3ccccc3s2)ccc1OCCCOc1ccc2c(c1)CC[C@H]2CC(=O)O | 5.2 | 526 | –
CCCc1cc(C(F)(F)F)ccc1OCCCOc1ccc2c(c1)CC[C@H]2CC(=O)O | 1.6 | 1140 | –

The next lines start with the values.

EC50 [1] [nM] | EC50 [2] [nM] | EC50 [3] [nM] | SMILES
40 | 6700 | 1030 | Cn1ccc2cc(OCCCOc3ccc4c(c3)CC[C@H]4CC(=O)O)ccc21
4.4 | 1280 | 874 | CCc1csc(-c2ccc(OCCCOc3ccc4c(c3)CC[C@H]4CC(=O)O)cc2)n1
5.4 | 520 | 362 | CCOc1nc(-c2ccc(OCCCOc3ccc4c(c3)CC[C@H]4CC(=O)O)c(OC)c2)sc1CC
11 | 147 | 45 | CCCc1cc(-c2nc(CC)cs2)ccc1OCCCOc1ccc2c(c1)CC[C@H]2CC(=O)O
4.1 | 53 | 116 | COc1cc(-c2nc3c(s2)CCC3)ccc1OCCCOc1ccc2c(c1)CC[C@H]2CC(=O)O
8.9 | 1980 | 6200 | CCc1ccc(OCCCOc2ccc3c(c2)CC[C@H]3CC(=O)O)cc1
828 | > 10000 | > 10000 | O=C(O)C[C@@H]1CCc2cc(OCCCOc3ccc4cnoc4c3)ccc21
2.2 | > 10000 | 1240 | CCOc1cc(C)ccc1OCCCOc1ccc2c(c1)CC[C@H]2CC(=O)O
2.7 | 700 | 1650 | CCc1ccc(OCCCOc2ccc3c(c2)CC[C@H]3CC(=O)O)c(OC)c1
46 | 1690 | 238 | CCCc1cc(-c2nc(C)c(C(=O)O)s2)ccc1OCCCOc1ccc2c(c1)CC[C@H]2CC(=O)O
2 | 105 | 41 | CCCc1cc(-c2nc(OCC)cs2)ccc1OCCCOc1ccc2c(c1)CC[C@H]2CC(=O)O
3 | 180 | 44 | COc1cc(-c2nc(OC(C)C)cs2)ccc1OCCCOc1ccc2c(c1)CC[C@H]2CC(=O)O
4.6 | 2480 | 27 | CCCc1cc(-c2nc(CC(=O)O)cs2)ccc1OCCCOc1ccc2c(c1)CC[C@H]2CC(=O)O
44 | > 10000 | > 10000 | O=C(O)C[C@@H]1CCc2cc(OCCCOc3ccccc3)ccc21
7.3 | 5700 | 637 | N#Cc1ccc(OCCCOc2ccc3c(c2)CC[C@H]3CC(=O)O)cc1
67 | > 10000 | 3650 | Cc1cc2cc(OCCCOc3ccc4c(c3)CC[C@H]4CC(=O)O)ccc2[nH]1
2.9 | 437 | 327 | COc1cc(-c2nc(C(F)(F)F)cs2)ccc1OCCCOc1ccc2c(c1)CC[C@H]2CC(=O)O
18 | 175 | 17 | CCCc1cc(-c2nc(C)c(C(C)=O)s2)ccc1OCCCOc1ccc2c(c1)CC[C@H]2CC(=O)O
6.6 | > 10000 | 940 | CCOc1ccc(OCCCOc2ccc3c(c2)CC[C@H]3CC(=O)O)cc1
2.1 | 803 | – | COc1cc(-c2nc(C)c(C(=O)N(C)C)s2)ccc1OCCCOc1ccc2c(c1)CC[C@H]2CC(=O)O
